Sampled rows, rich in hits. Any-hit rate of the full collection: about 2.2%.
Granule exo inh: LAMP-1 surface exposure blockers, TALL-104 cells – cell-based, flow cytometry, MLPCN library, primary screen; TALL-104 LAMP-1 surface exposure; cells stimulated with thapsigargin and PMA; inhibition, % at 10 µM; hit rate 0.66% among 360,000;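 active = inhibition above about 55%, limit read from the data; inconclusive = no clear call, values can overlap the other calls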
HNF4A DNA FP: change in binding of human HNF4A to DNA, primary screen, biochemical, fluorescence polarization, FITC-DNA; hit rate 0.3% among 360,000; Hepatocyte nuclear factor 4-alpha (Homo sapiens), P41235; 1 h; activity change, % at 10 µM; in the data active = activity change above about 30%, passing the limit was not always enough
CSN inh: inhibitors of CSN-mediated cullin deneddylation, primary screen, biochemical, fluorescence polarization, uHTS; COP9 signalosome complex subunit 5 (Homo sapiens), Q92905; Purified CSN, SCF-Nedd8-OG deneddylation; inhibition, % at 12.5 µM; hit rate 0.38% among 360,000; AID 651999, 2013;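 active = pattern-corrected inhibition above about 35%, with an unprinted fluorescence ratio check between 0.5 and 1.5, limit read from the data, passing the limit was not always enough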;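 note: 0% = enzyme with substrate and 100% = substrate without enzyme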
Target sequence (Q92905 whole entry, looked up, one chain of several): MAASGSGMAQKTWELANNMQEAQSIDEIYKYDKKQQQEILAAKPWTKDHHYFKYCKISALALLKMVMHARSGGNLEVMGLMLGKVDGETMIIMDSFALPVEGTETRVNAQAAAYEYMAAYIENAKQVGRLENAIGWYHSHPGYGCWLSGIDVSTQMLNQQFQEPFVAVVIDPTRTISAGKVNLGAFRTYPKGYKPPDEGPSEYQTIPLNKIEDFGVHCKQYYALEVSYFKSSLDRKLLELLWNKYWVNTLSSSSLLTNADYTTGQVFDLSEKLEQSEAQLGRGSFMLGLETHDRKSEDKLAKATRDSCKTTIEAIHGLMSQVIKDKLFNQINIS
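Assay system: Purified human Csn5 enzyme expressed in HEK293T cells | Amount: Enzyme 0.24 nM | Measured by: Fluorescence polarization readout | Medium: Tris/NaCl/DTT buffer, pH 7.5 | Compound dosing: One concentration, 12.5 µM, 0.25% DMSO | Times: 90 min incubation of compound, enzyme and substrate at room temperature | Control set: no-enzyme wells high, enzyme-with-substrate wells low | Read-out: % inhibition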
Myeloid diff MLP: induction of myeloid progenitor differentiation, primary screen, cell-based, flow cytometry, MLPCN library | ER-HoxA9 myeloid progenitors, lysozyme-GFP differentiation | calls only at 10 µM | hit rate 1% among 360,000;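 active = normalized GFP-positive differentiation at or above the plate's own cutoff, the solvent-only control mean plus 3 SD; inconclusive = no clear call, values can overlap the other calls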;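 note: cells exposed to compound for four days before flow analysis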
Active calls of the source: *; i = inactive; u = inconclusive; x = no result shown; + = active, no number; ! = repeats disagree.

SMILES | Granule exo inh | HNF4A DNA FP | CSN inh | Myeloid diff MLP
COc1ccc(CCC(=O)NC(C)C)cc1 | -2 | 0 | 1 | +
COc1ccc(OC)c(NC(=O)c2cc(S(=O)(=O)NCc3ccco3)ccc2F)c1 | 4 | 4 | 6 | i
COc1ccc2nc(C)cc(Nc3ccc(C)cc3)c2c1 | 7 | 2 | 3 | i
CCCN(CCC)C(=O)Cn1c(=O)c2sccc2n2c(=S)sc(-c3ccccc3)c12 | -2 | 155 | 20 | +
COc1ccc(-c2nc3c4ccccc4ccn3c2CC2CCCCC2)cc1OC | 1 | 5 | 1 | +
COc1ccc(-c2nnc3sc(-c4ccco4)nn23)cc1OC | -5 | -1 | 11 | i
CCCNC(=O)C1(C)CCCN(C(=O)c2ccccc2OC)C1 (centres undefined) | 11 | 0 | -2 | i
Cc1ccc([C@H]2C[C@@H](O)[C@H](n3cc(C4CC4)nn3)CN2CC2CCCCC2)cc1 | 1 | -2 | 1 | i
CC(C)Cn1c(N)c(C(=O)COC(=O)c2cc(-c3ccccc3)nc3ccccc23)c(=O)n(C)c1=O | -3 | -1 | -2 | i
Cc1cc(NC(=O)c2cc(-c3ccccc3)on2)n(-c2ccccc2)n1 | -5 | -3 | -3 | i
CCn1c(NC(C)=O)c(-c2ccccc2Cl)c(=O)c2ccccc21 | 0 | 0 | 4 | i
COc1ccc(CCNC(=O)CC2Nc3cc(C)c(C)cc3NC2=O)cc1OC (centres undefined) | 2 | 8 | 4 | i
O=C(NCc1cccnc1)/C(=C\c1ccc(-c2cccc(Cl)c2)o1)S(=O)(=O)c1ccccc1 | 90* | 1 | 5 | u
Nc1ccc2nc(-c3ccccc3)[nH]c2c1 | 1 | -1 | 1 | +
COC(=O)c1ccccc1N1C(=O)C2C(C1=O)[C@H]1C=C[C@@H]2C1 (some centres undefined) | -5 | 0 | -5 | i
Cc1onc(-c2ccccc2Cl)c1C(=O)NCc1ccccc1 | -5 | -4 | 4 | i
COc1cc2c(cc1OC)CC(C(=O)NCc1ccccc1)NC2 (centres undefined) | 0 | -5 | -2 | i
Cc1cccn2c(=O)c3cc(C(N)=S)c(=N)n(CCCN4CCOCC4)c3nc12 | 0 | 9 | 37* | i
Cc1ccc(/C=C/C(=O)c2c(C)cc(C)[nH]c2=O)cc1 | 0 | -2 | 2 | i
Cc1occc1C(=O)N/N=C/c1c(O)ccc2ccccc12 | 26 | 0 | 7 | i
CCOc1ccc(/C=N/NC(=O)Cc2csc(Nc3cccc(C(F)(F)F)c3)n2)c(OCC)c1 | 68* | -1 | 17 | i
CCCOc1ccc(C(=O)c2ccccc2C(=O)O)cc1OCCC | -3 | -4 | 2 | i
C/C(=N\Nc1ccc([N+](=O)[O-])cc1)c1cc2ccccc2o1 | 19 | 56* | 25 | i
O=C(OCC(=O)N1N=C(c2ccc(Cl)cc2)CC1c1ccco1)c1ccco1 (centres undefined) | -3 | 6 | -10 | i
CCN(CC(=O)Nc1cc(Cl)ccc1C)C(=O)c1ccc2c(=O)n3c(nc2c1)CCC3 | -4 | -2 | 2 | i
SMILES | Granule exo inh | HNF4A DNA FP | CSN inh | Myeloid diff MLP
Cc1cc(C(C)(C)C)ccc1OCC(=O)N/N=C\c1c(C)n(C)n(-c2ccccc2)c1=O | -7 | 1 | -1 | i
CCOC(=O)c1cnc(-n2nc(C)cc2C)nc1NCc1ccccc1 | 7 | 3 | 6 | i
COc1ccc(CCn2c(N)c(C(=O)NCc3ccco3)c3nc4ccccc4nc32)cc1 | -2 | 9 | 11 | x
CCOc1ccc2nc(SCC(=O)N3c4ccccc4Sc4ccccc43)c(C#N)cc2c1 | -6 | 3 | -3 | +
CC1N(C)c2cccc3cccc(c23)N1C | 0 | 32 | 3 | +
COc1ccc(CNC(=O)CN(Cc2ccc(Cl)cc2)S(=O)(=O)c2ccccc2)cc1 | 48 | -2 | -2 | +
CCCCCOc1ccc(C(O)C(CN2CCOCC2)c2ccccc2)cc1 (centres undefined) | -2 | -5 | -5 | i
CN(c1ccccc1)S(=O)(=O)c1cccc(NC(=O)c2cccc(C#N)c2)c1 | -1 | 2 | 3 | i
O=[N+]([O-])c1ccc(Nc2ccccc2O)c([N+](=O)[O-])c1 | -7 | 12 | 14 | +
COc1ccccc1CNC(=O)Cn1cccc1C(=O)c1ccccc1 | -2 | -2 | 4 | i
CNC(=O)/C(C#N)=C/c1c(N2CCCCCC2)nc2ccccn2c1=O | 4 | 7 | 8 | +
COc1ccc2o/c(=N\O)c(C(=O)Nc3ccccc3OC)cc2c1 | 64* | 1 | 4 | i
COc1ccc(/C=N\NC(=O)c2sccc2C)cc1Cn1nc(C)cc1C | -1 | 4 | -4 | i
CN(CC(=O)Nc1ccc(F)c(F)c1F)C(=O)C1=NN(c2ccccc2)C(=O)CC1 | 0 | 1 | -3 | i
O=C(c1ccc(F)c(S(=O)(=O)N2CCOCC2)c1)N1CCc2ccccc21 | -5 | -1 | 4 | i
Cc1ccccc1NC(=O)CSc1nnc(CNC(=O)c2ccco2)n1C | 16 | 1 | -5 | i
N#CCC(=O)Nc1ccc(C(=O)OCc2ccccc2Oc2ccccc2)cc1 | 32 | 4 | 4 | +
O=[N+]([O-])c1ccc(Sc2cccc[n+]2[O-])c2nonc12 | 96* | -2 | -1 | x
C=C1C[C@]23C[C@@]1(O)CC[C@H]2[C@@]12C=C[C@H](O)[C@@](C)(C(=O)O1)[C@H]2[C@@H]3C(=O)O | 0 | 1 | -1 | +!
Cc1onc(-c2ccccc2Cl)c1C(=O)N(Cc1nc(-c2ccccc2)no1)C1CCCCC1 | -1 | -4 | -2 | +
Cn1c(C(=O)Nc2ccc3c(c2)OCCO3)cc2c(=O)n(C)c3ccccc3c21 | 80* | -1 | -5 | u
CCCCNc1c(-c2ccc(SC(C)CC)cc2)nc2cnccn12 (centres undefined) | 2 | -8 | -3 | +
O=C(Cc1ccccc1[N+](=O)[O-])NCCC1=CCCCC1 | 0 | 0 | 4 | +
COc1ccc(S(=O)(=O)N2CCCCCC2)cc1C(=O)N(C)CC(=O)Nc1ccccc1C(F)(F)F | 1 | 3 | 2 | i
CCc1ccc2nc(SCC(=O)Nc3ccccc3N3CCOCC3)c(C#N)cc2c1 | 4 | 6 | 2 | +
CCC(=O)Nc1ccccc1-c1nnn(CC(=O)N2c3ccccc3CC2C)n1 (centres undefined) | 2 | 0 | 2 | i
Cc1ccc(CO/N=C\Cc2snc(Sc3ncc(C(F)(F)F)cc3Cl)c2C#N)cc1 | -2 | 20 | 20 | +
COc1ccc(CNC(=O)C(c2ccc(C)o2)N(C(=O)c2snc(C(N)=O)c2N)c2ccccc2OC)cc1 (centres undefined) | 73* | -1 | -1 | i

Screening data from PubChem.
